The results in this text go back to ChEMBL document CHEMBL4354843, “Structure-Based Design of a Potent and Selective Covalent Inhibitor for SRC Kinase That Targets a P-Loop Cysteine” (J Med Chem, 2020).

Each structure is given as a SMILES string. Calls of active or inactive are those of the source. The rule behind the calls is not given here.

In assay [1] the target is Mitogen-activated protein kinase 13 (Homo sapiens) (UniProt O15264). Nature of the assay: Binding affinity to wild-type human full length p38-delta (M1 to L365 residues) expressed in bacterial expression system assessed as residual binding level at 1 uM by Kinomescan method relative to control.
The target of assay [2] is Serine/threonine-protein kinase TAO3 (Homo sapiens) (UniProt Q9H2K8). The assay is described as follows: Binding affinity to wild-type human partial length TAOK3 (M1 to T316 residues) expressed in mammalian expression system assessed as residual binding level at 1 uM by Kinomescan method relative to control.
Assay [3] has as its target Serine/threonine-protein kinase 17A (Homo sapiens) (UniProt Q9UEE5). Nature of the assay: Binding affinity to wild-type human partial length DRAK1 (R32 to E363 residues) expressed in bacterial expression system assessed as residual binding level at 1 uM by Kinomescan method relative to control.
Assay [4] addresses Dual specificity mitogen-activated protein kinase kinase; MEK1/2 (Homo sapiens) (UniProt P36507+Q02750). Nature of the assay: Inhibition of MEK1/2 in human HCC827 cells assessed as blocking of MEK1/2 pulldown at 1 uM in presence of TL13-68 incubated for 2 hrs by Western blot analysis. The class given is cell-based. The procedure, abridged: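 H1975 or HCC827 cells treated with 1 μM compound or DMSO for 2 h, rinsed twice in cold PBS, and lysed in M-PER with protease/phosphatase inhibitors. Lysate rocked overnight at 4 °C with 1 μM TL13-68, then streptavidin pulldown with five cold washes. Bound kinases detected by Western blot. Two independent experiments.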
A general note: In western blotting, separated proteins are transferred to a membrane and probed.

Assay [5] concerns the target Serine/threonine-protein kinase MRCK gamma (Homo sapiens) (UniProt Q6DT37). Nature of the assay: Binding affinity to wild-type human partial length DMPK2 (S46 to S408 residues) expressed in bacterial expression system assessed as residual binding level at 1 uM by Kinomescan method relative to control.
Assay [6] concerns the target 1-phosphatidylinositol 3-phosphate 5-kinase (Homo sapiens) (UniProt Q9Y2I7). Nature of the assay: Binding affinity to wild-type human partial length PIKFYVE (F1512 to C2098 residues) expressed in mammalian expression system assessed as residual binding level at 1 uM by Kinomescan method relative to control.
Assay [7] deals with Hormonally up-regulated neu tumor-associated kinase (Homo sapiens) (UniProt P57058). Nature of the assay: Binding affinity to wild-type human partial length HUNK (A31 to K354 residues) expressed in bacterial expression system assessed as residual binding level at 1 uM by Kinomescan method relative to control.
Hormonally up-regulated neu tumor-associated kinase (Homo sapiens), sequence (P57058 whole entry, the tested form may be a part): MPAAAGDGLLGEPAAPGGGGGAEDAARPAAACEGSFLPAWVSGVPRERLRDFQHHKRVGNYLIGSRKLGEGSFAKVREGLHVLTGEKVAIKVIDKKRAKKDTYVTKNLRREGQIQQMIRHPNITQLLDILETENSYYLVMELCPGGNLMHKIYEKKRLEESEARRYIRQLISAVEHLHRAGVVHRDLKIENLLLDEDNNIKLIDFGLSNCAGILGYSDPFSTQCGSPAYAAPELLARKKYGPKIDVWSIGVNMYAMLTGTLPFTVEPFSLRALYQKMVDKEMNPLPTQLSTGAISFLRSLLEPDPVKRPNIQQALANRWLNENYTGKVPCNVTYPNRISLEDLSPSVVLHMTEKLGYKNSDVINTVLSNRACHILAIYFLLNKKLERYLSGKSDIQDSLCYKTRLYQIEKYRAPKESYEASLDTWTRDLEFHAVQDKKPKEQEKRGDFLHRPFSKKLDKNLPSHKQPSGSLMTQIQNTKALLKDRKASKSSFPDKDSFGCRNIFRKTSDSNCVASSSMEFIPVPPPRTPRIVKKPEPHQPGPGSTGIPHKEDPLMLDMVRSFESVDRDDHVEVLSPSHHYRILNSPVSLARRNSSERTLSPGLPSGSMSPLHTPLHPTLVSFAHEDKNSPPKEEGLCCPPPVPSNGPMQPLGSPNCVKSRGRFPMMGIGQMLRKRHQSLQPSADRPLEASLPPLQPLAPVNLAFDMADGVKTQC
The target in assay [8] is Mitogen-activated protein kinase kinase kinase 12 (DLK) (Homo sapiens) (UniProt Q12852). The assay is described as follows: Binding affinity to wild-type human full length DLK (M1 to P859 residues) expressed in mammalian expression system assessed as residual binding level at 1 uM by Kinomescan method relative to control.
For assay [9], the target named is Mitogen-activated protein kinase kinase kinase 5 (Homo sapiens) (UniProt Q99683). Nature of the assay: Binding affinity to wild-type human partial length ASK1 (E648 to S964 residues) expressed in bacterial expression system assessed as residual binding level at 1 uM by Kinomescan method relative to control.
Assay [10] concerns the target Receptor-type tyrosine-protein kinase FLT3 (Homo sapiens) (UniProt P36888). Nature of the assay: Binding affinity to wild-type human partial length FLT3 (V592 to Y969 residues) expressed in bacterial expression system assessed as residual binding level at 1 uM by Kinomescan method relative to control.
For assay [11], the target named is Mitogen-activated protein kinase kinase kinase 1 (Homo sapiens) (UniProt Q13233). The assay is described as follows: Binding affinity to wild-type human partial length MAP3K1 (L1202 to W1512 residues) expressed in mammalian expression system assessed as residual binding level at 1 uM by Kinomescan method relative to control. A digest of the protocol: (§1)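 Active-site-directed competition binding panel of 468 kinases (KinomeScan), compound at 1 μM. The read-out is kinase remaining bound, given as a percentage of the DMSO control. […]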

Assay [12] has as its target Rho-associated protein kinase 1 (Homo sapiens) (UniProt Q13464). The assay is described as follows: Binding affinity to wild-type human partial length ROCK1 (M1 to R415 residues) expressed in mammalian expression system assessed as residual binding level at 1 uM by Kinomescan method relative to control.
Assay [13] concerns the target Serine/threonine-protein kinase Chk1 (Homo sapiens) (UniProt O14757). The assay is described as follows: Binding affinity to wild-type human partial length CHEK1 (M1 to G289 residues) expressed in bacterial expression system assessed as residual binding level at 1 uM by Kinomescan method relative to control.
Assay [14] deals with Serine/threonine-protein kinase ULK1 (Homo sapiens) (UniProt O75385). Nature of the assay: Binding affinity to wild-type human partial length ULK1 (M1 to T309 residues) expressed in mammalian expression system assessed as residual binding level at 1 uM by Kinomescan method relative to control.
Assay [15] addresses Receptor-interacting serine/threonine-protein kinase 4 (Homo sapiens) (UniProt P57078). Nature of the assay: Binding affinity to wild-type human partial length RIPK4 (M1 to V303 residues) expressed in mammalian expression system assessed as residual binding level at 1 uM by Kinomescan method relative to control.
The target in assay [16] is Serine/threonine-protein kinase D1 (Homo sapiens) (UniProt Q15139). The assay is described as follows: Binding affinity to wild-type human partial length PRKD1 (G551 to E870 residues) expressed in bacterial expression system assessed as residual binding level at 1 uM by Kinomescan method relative to control.
Serine/threonine-protein kinase D1 (Homo sapiens), sequence (Q15139 whole entry, the tested form may be a part): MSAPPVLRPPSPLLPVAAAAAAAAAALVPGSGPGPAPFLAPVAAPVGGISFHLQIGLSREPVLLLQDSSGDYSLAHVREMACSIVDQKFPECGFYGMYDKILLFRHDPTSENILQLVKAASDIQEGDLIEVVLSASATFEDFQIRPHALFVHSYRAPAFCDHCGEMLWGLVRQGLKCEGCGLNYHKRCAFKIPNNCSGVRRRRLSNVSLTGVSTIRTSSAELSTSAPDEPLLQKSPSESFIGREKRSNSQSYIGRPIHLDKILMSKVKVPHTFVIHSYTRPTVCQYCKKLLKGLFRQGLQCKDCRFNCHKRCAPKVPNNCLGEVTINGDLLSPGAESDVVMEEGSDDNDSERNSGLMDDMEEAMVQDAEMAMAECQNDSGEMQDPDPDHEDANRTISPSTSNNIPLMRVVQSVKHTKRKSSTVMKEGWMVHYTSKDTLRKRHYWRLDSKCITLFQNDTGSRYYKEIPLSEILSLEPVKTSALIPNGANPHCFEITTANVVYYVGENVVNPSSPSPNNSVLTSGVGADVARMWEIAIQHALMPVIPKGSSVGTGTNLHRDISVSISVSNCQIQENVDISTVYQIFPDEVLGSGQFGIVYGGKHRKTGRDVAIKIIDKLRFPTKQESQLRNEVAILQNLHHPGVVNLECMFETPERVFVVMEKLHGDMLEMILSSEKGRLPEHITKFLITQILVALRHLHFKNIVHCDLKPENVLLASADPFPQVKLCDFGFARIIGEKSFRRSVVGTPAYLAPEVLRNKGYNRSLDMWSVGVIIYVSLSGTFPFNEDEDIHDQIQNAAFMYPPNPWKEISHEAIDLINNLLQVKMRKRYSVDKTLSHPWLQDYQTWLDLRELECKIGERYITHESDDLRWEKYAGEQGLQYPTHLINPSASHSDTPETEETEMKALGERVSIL
Assay [17] has as its target Serine/threonine-protein kinase OSR1 (Homo sapiens) (UniProt O95747). Nature of the assay: Binding affinity to wild-type human full length OSR1 (M1 to S527 residues) expressed in mammalian expression system assessed as residual binding level at 1 uM by Kinomescan method relative to control. A digest of the protocol:
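Active-site-directed competition binding panel (KinomeScan) covering 468 kinases. Test agent was screened at 1 μM. The read-out is the remaining kinase signal expressed relative to a DMSO control. Scores above 35%, taken as weak binding, were not reported.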

Assay [18] has as its target Casein kinase I isoform alpha (Homo sapiens) (UniProt P48729). Nature of the assay: Binding affinity to wild-type human partial length CSNK1A1 (M1 to L450 residues) expressed in mammalian expression system assessed as residual binding level at 1 uM by Kinomescan method relative to control. The procedure, abridged:
as §1

The target in assay [19] is Serine/threonine-protein kinase tousled-like 2 (Homo sapiens) (UniProt Q86UE8). Nature of the assay: Binding affinity to wild-type human partial length TLK2 (E424 to N749 residues) expressed in bacterial expression system assessed as residual binding level at 1 uM by Kinomescan method relative to control.
The target in assay [20] is Calcium/calmodulin-dependent protein kinase type II subunit alpha (Homo sapiens) (UniProt Q9UQM7). Nature of the assay: Binding affinity to wild-type human partial length CAMK2A (M1 to K328 residues) expressed in bacterial expression system assessed as residual binding level at 1 uM by Kinomescan method relative to control.
Assay [21] addresses STE20-like serine/threonine-protein kinase (Homo sapiens) (UniProt Q9H2G2). Nature of the assay: Binding affinity to wild-type human partial length SLK (S14 to A307 residues) expressed in bacterial expression system assessed as residual binding level at 1 uM by Kinomescan method relative to control.

Serine/threonine-protein kinase MRCK gamma (Homo sapiens), sequence (Q6DT37 whole entry, the tested form may be a part): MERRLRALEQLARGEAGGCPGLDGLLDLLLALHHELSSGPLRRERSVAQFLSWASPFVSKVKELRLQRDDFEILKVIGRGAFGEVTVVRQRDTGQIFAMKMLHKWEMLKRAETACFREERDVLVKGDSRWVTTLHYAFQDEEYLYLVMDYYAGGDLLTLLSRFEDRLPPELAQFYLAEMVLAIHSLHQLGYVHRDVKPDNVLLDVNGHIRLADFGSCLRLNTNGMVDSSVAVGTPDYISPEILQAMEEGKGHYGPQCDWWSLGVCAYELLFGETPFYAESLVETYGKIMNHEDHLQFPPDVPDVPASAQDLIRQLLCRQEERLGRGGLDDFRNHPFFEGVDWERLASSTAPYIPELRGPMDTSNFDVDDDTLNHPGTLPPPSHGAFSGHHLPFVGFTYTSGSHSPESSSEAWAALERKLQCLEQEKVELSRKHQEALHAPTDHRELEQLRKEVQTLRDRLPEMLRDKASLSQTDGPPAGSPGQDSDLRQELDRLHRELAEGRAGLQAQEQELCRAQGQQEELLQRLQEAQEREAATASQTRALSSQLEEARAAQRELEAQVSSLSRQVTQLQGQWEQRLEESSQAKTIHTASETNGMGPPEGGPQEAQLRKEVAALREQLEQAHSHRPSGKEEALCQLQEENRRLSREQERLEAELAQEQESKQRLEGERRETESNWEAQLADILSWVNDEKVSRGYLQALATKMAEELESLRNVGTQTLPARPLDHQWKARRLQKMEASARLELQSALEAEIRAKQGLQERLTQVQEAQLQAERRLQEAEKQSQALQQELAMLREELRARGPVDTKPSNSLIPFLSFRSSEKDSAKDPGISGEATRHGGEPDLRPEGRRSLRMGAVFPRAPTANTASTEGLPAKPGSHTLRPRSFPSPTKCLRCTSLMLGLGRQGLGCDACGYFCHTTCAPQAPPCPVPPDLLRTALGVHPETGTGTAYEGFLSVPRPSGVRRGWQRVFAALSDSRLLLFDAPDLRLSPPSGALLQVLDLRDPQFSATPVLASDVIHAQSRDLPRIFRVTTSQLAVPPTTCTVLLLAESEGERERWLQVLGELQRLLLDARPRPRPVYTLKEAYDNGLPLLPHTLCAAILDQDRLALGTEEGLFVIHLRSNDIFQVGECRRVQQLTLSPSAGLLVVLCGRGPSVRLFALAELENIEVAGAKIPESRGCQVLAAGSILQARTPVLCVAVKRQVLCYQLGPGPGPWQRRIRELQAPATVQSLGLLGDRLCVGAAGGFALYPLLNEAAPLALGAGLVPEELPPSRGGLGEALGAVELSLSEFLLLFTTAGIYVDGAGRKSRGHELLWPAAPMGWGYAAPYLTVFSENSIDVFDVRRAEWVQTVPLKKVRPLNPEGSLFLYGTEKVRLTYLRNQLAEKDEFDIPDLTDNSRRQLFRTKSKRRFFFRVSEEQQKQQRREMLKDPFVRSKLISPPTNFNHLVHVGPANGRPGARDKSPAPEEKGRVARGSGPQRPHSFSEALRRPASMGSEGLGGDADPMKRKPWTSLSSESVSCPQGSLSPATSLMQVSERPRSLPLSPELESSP
Receptor-type tyrosine-protein kinase FLT3 (Homo sapiens), sequence (P36888 whole entry, the tested form may be a part): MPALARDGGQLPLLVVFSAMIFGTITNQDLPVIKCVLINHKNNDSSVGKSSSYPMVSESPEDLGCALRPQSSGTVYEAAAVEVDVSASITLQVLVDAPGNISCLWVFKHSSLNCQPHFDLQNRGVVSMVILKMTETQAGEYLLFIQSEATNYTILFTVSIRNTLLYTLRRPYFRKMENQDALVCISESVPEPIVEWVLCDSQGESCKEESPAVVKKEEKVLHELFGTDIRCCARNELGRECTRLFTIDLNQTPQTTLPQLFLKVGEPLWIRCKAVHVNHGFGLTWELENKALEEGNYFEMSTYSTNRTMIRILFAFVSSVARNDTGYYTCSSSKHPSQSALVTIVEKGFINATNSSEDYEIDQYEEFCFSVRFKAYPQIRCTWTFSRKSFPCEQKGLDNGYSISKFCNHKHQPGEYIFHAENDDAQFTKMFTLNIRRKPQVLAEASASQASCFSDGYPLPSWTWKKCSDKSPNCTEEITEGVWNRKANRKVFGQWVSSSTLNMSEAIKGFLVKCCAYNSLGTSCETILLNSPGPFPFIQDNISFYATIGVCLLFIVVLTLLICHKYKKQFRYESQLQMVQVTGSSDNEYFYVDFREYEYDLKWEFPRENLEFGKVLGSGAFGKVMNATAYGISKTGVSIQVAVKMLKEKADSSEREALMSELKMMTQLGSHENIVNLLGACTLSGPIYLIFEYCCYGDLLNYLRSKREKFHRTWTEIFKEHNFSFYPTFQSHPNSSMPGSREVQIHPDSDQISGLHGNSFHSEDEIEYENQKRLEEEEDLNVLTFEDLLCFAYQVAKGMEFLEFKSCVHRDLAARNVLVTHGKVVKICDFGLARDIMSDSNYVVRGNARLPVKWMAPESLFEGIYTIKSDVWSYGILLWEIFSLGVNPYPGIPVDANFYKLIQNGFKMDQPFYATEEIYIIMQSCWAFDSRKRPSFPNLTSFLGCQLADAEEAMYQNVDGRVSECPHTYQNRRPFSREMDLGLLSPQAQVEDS
Serine/threonine-protein kinase Chk1 (Homo sapiens), sequence (O14757 whole entry, the tested form may be a part): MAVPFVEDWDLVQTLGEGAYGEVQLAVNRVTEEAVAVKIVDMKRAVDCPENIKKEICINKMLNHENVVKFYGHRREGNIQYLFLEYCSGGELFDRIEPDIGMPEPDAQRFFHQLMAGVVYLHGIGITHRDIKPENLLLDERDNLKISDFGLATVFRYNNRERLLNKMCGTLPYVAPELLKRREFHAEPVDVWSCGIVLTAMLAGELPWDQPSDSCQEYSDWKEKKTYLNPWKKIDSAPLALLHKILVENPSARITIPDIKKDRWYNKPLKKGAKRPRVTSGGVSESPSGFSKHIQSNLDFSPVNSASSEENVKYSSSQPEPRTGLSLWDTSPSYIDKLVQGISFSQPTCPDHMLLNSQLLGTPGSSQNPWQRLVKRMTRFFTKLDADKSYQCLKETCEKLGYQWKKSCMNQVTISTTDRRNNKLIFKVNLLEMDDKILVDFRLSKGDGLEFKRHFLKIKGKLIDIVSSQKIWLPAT
Casein kinase I isoform alpha (Homo sapiens), sequence (P48729 2-337 limits assumed): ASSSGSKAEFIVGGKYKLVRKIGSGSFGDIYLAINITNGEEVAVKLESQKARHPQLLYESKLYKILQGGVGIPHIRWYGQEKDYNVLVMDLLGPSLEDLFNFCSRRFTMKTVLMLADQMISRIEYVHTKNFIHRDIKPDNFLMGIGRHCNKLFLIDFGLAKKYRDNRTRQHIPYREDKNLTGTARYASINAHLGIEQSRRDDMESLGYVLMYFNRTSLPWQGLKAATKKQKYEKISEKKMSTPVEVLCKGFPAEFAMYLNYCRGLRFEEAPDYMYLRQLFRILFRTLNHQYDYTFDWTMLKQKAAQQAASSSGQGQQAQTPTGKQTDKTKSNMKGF

Take `C=CC(=O)Nc1ccccc1Nc1nc(Nc2ccc(N3CCN(C)CC3)cc2)ncc1C(=O)Nc1c(C)cccc1Cl`: the Activity in assay [1], in [2], in [3], in assay [5], in [6] and in assay [7] was 100% throughout. Also, the Activity in assay [8] amounted to 97%; in assay [9], 100%; in assay [10] it was 99%; in assay [11] it was 99%; in assay [12], 100%; in [13], 100%. The Activity in assay [14] was determined as 100%; in [15], 100%; in assay [16], 100%; in [17], 100%; in assay [18], 86%; in assay [19], 100%. The Activity in assay [20] and in assay [21] was 100% each time. Also, the inhibition entry in assay [4] was “inactive”.
